Laboratory results reported in ChEMBL document CHEMBL4680104, “Structure-Based Optimization of Small-Molecule Inhibitors for the β-Catenin/B-Cell Lymphoma 9 Protein-Protein Interaction” (J Med Chem, 2018).

Legend:
[1] = target: T1, beta-catenin-B-cell lymphoma 9 protein complex (Homo sapiens, UniProt P35222); assay: Inhibition of protein interaction between beta-catenin (unknown origin)/BCL9 (unknown origin) by Alpha-screen competitive inhibition assay; type: protein-complex assay
T1 sequence (P35222 whole entry): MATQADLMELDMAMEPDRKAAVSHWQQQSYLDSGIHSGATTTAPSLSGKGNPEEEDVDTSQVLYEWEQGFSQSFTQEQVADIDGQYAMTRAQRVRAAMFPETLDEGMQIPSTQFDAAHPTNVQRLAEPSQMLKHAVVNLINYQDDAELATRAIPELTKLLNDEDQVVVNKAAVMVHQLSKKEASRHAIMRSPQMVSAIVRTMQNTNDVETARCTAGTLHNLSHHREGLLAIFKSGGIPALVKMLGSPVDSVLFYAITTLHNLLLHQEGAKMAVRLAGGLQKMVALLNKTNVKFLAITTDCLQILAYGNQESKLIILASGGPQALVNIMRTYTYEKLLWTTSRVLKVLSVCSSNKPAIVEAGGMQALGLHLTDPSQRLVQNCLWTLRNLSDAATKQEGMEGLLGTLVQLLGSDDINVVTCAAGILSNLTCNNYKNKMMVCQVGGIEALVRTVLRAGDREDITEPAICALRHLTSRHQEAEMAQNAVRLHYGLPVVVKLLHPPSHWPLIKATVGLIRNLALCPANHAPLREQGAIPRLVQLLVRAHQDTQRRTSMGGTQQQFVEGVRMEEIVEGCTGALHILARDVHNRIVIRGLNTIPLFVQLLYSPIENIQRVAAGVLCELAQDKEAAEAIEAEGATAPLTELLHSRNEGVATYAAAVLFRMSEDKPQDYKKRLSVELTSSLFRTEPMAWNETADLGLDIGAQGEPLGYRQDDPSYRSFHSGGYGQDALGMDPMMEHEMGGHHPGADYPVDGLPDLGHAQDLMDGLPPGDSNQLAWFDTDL
T1 sequence (O00512 whole entry): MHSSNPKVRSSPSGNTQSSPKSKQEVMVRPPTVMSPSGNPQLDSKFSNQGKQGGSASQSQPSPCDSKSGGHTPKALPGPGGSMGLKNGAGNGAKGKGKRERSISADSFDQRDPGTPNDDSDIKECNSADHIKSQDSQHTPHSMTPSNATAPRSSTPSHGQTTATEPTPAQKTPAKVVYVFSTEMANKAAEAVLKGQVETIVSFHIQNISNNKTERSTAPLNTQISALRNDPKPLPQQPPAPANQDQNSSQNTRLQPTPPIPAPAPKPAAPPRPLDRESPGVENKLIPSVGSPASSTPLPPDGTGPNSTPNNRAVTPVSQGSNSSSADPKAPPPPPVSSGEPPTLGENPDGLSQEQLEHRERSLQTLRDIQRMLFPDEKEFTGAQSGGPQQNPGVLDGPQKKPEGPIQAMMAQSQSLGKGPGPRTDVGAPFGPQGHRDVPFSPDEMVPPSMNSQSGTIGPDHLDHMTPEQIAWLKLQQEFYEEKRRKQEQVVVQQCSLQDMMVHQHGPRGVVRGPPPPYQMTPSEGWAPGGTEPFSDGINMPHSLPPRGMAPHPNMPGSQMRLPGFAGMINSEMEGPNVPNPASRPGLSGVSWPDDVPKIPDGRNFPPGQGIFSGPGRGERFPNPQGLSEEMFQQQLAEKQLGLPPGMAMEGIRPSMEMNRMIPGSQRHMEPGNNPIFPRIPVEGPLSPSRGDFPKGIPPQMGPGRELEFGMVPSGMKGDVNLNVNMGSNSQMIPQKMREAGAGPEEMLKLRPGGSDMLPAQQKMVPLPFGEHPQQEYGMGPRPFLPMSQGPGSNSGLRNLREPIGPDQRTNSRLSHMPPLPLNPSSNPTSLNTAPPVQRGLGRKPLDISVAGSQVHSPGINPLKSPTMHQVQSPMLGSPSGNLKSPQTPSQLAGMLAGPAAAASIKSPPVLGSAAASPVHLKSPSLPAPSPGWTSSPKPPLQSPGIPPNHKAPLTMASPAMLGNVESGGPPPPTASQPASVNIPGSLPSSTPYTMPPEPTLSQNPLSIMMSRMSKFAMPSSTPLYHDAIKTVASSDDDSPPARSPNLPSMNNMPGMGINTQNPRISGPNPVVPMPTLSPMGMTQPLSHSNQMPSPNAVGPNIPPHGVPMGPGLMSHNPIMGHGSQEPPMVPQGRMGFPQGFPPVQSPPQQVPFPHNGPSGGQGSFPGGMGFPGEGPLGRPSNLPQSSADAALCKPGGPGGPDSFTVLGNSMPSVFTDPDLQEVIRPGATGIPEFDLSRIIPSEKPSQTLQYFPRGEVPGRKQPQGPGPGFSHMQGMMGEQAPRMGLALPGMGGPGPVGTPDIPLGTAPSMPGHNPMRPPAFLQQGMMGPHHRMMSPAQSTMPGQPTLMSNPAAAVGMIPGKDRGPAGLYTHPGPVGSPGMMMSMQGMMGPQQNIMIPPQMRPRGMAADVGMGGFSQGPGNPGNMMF
Summary of the method: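 Purified His6-tagged full-length β-catenin (40 nM) preincubated with biotinylated BCL9 (5 nM) for 30 min at 4 °C. Inhibitor dilutions then added, 1 h at 4 °C, followed by donor and acceptor beads (10 μg/mL final) for 1 h at 4 °C. IC50 obtained by nonlinear least-squares fit and converted to Ki by the Nikolovska-Coleska method. Triplicate, mean ± SD.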

[2] = target: beta-catenin-B-cell lymphoma 9 protein complex (Homo sapiens) (UniProt P35222+O00512); assay: Inhibition of protein interaction between full-length beta-catenin (unknown origin) / full-length BCL9 (unknown origin) in human HCT-116 cell lysates incubated for 4 hrs by co-immunoprecipitation assay; type: subcellular
Summary of the method: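 HCT116 cells were lysed in 50 mM Tris pH 7.4, 150 mM NaCl, 1% NP-40, 2 mM EDTA and protease inhibitors. Lysates were incubated with a range of inhibitor concentrations for 4 h at 4 °C and precleared on protein A/G agarose. β-Catenin was immunoprecipitated overnight at 4 °C and captured on A/G beads for 3 h. Beads were washed five times and run on 8% SDS-PAGE. Blots were probed for BCL9 and E-cadherin.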

[3] = Effect on HPRT mRNA expression in human SW480 cells at 25 uM incubated for 24 hrs by qPCR analysis relative to control; type: ADME, cell-based; conditions: read-out: FC
Summary of the method: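 SW480 cells at 1 × 10^6/mL were treated with inhibitor for 24 h. Total RNA was extracted with TRIzol and cDNA made by first-strand synthesis. SYBR green qPCR used human HPRT primers, with CT values normalised to GAPDH as internal reference. Performed in triplicate.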

[4] = Drug level in human HCT-116 cells assessed as per million cells at 50 uM incubated for 6 hrs at 37 degC in presence of DMEM media with 10% FBS; type: ADME, cell-based; conditions: hct-116, 6 h
Summary of the method: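 Cells were incubated with 50 μM compound for 6 h in 5 mL DMEM with 10% FBS, at 37 °C or at 4 °C. Cell-bound compound was quantified by a previously described method and expressed as nmol per million cells. The 4 °C incubation was used to estimate binding to the cell membrane through nonspecific association.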

| SMILES | Ki [1] | inhibition [2] | fold induction at 25 µM [3] | Drug uptake [4] |
| --- | --- | --- | --- | --- |
| Cl.Cl.O=C(Nc1ccc(O[C@H]2CCNC2)c(-c2ccc(F)cc2)c1)c1ccc(O[C@H]2CCNC2)c(-c2ccc(F)c(F)c2)c1 | 2100 nM |  |  |  |
| Cl.Cl.O=C(Nc1ccc(O[C@@H]2CCNC2)c(-c2cccc(-c3nn[nH]n3)c2)c1)c1ccc(O[C@H]2CCNC2)c(-c2ccc(F)c(F)c2)c1 |  | Dose-dependent effect | 0.99 | 6.6 nmol |
